Test results from ChEMBL document CHEMBL1124745, “Acyclic purine phosphonate analogues as antiviral agents. Synthesis and structure-activity relationships” (J Med Chem, 1990).
≈ marks a conversion by molar mass, not a printed value.

Test system: Human betaherpesvirus 5
Experiment: Evaluated for the antiviral activity against Human cytomegalovirus (HCMV) strain AD-169 by the plaque reduction assay
Type: functional
Conditions: read-out: ID50 (the source's name)
In short: (§1)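 HCMV AD169 grown and titered at 37 °C in MRC-5 human embryonic lung diploid cells. Plaque reduction assay in MRC-5 with 2-fold drug dilutions in triplicate and no-drug virus controls. ID50 is the concentration reducing plaques by 50% versus control.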

| SMILES | IC50 [µg/mL] |
| --- | --- |
| Nc1nc2c(ncn2COCCO)c(=O)[nH]1 [ACYCLOVIR] | 38.4 (≈ 171 µM) |
| Nc1ncnc2c1ncn2CCOCP(=O)(O)O [ADEFOVIR] | 0.93 (≈ 3.4 µM) |
| Nc1nc2c(ncn2CCOCP(=O)(O)O)c(=O)[nH]1 [GS-438] | 0.04 (≈ 0.138 µM) |
| Nc1nc(O)c2ncn(CCCOCP(=O)(O)O)c2n1 | 6 (≈ 19.8 µM) |

Test system: Rauscher murine leukemia virus
Experiment: Evaluated for the antiretroviral activity against Rauscher-murine leukemia virus (R-MuLV)
Type: functional
Conditions: read-out: ID50 (the source's name)
In short: (§2)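 Rauscher murine leukemia virus tested by UV-XC plaque assay; ID50 in µg/mL.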

| SMILES | IC50 [µg/mL] |
| --- | --- |
| Nc1nc2c(ncn2CCOCP(=O)(O)O)c(=O)[nH]1 [GS-438] | 0.001 (≈ 0.00346 µM) |

Test system: guanylate kinase
Experiment: Evaluated for the kinetic parameter Km, with bovine brain guanylate kinase.
Type: ADME, Bos taurus
Conditions: cattle

| SMILES | Km [mM] |
| --- | --- |
| Nc1nc2c(ncn2[C@H]2C[C@H](O)[C@@H](COP(=O)(O)O)O2)c(=O)[nH]1 | 1.2 |
| CC(COCP(=O)(O)O)n1cnc2c(O)nc(N)nc21 (stereo not drawn) | 3.9 |
| Nc1nc2c(ncn2[C@@H]2O[C@H](COP(=O)(O)O)[C@H](O)[C@@H]2O)c(=O)[nH]1 [E626] | 3.3 |
| Nc1nc2c(ncn2CCOCP(=O)(O)O)c(=O)[nH]1 [GS-438] | 2.7 |
| Nc1nc(O)c2ncn(CCCOCP(=O)(O)O)c2n1 | 4.7 |

Test system: Rauscher murine leukemia virus
Experiment: Evaluated for the antiretroviral activity against Rauscher murine leukemia virus (R-MuLV)
Type: functional
Conditions: read-out: ID50 (the source's name)
In short: as §2

| SMILES | IC50 [µg/mL] |
| --- | --- |
| Cc1cn([C@H]2C[C@H](N=[N+]=[N-])[C@@H](CO)O2)c(=O)[nH]c1=O [ZIDOVUDINE] | 0.001 (≈ 0.00374 µM) |
| Nc1ncnc2c1ncn2CCOCP(=O)(O)O [ADEFOVIR] | 0.05 (≈ 0.183 µM) |
| Nc1nc(O)c2ncn(CCCOCP(=O)(O)O)c2n1 | 0.04 (≈ 0.132 µM) |

Test system: not listed separately
Experiment: Evaluated for the dissociation constant
Type: ADME
Conditions: read-out: pKa2

| SMILES | pKa |
| --- | --- |
| Nc1nc(O)c2ncn(CCCC(F)(F)P(=O)(O)O)c2n1 | 5.52 |
| Nc1nc2c(ncn2COCCP(=O)(O)O)c(=O)[nH]1 | 6.76 |
| Nc1nc(O)c2ncn(CCSCP(=O)(O)O)c2n1 | 6.59 |
| Nc1nc(O)c2ncn(CCCCP(=O)(O)O)c2n1 | 7.08 |
| Nc1nc2c(ncn2CCOCP(=O)(O)O)c(=O)[nH]1 [GS-438] | 6.52 |

Test system: Human alphaherpesvirus 1
Experiment: (§3) Evaluated for the antiviral activity against Herpes simplex virus type 1 (HSV-1).
Type: organism-based
Conditions: read-out: ID50 (the source's name)
In short: (§4)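 Plaque reduction in Vero cells: about 50 PFU HSV per well adsorbed 1 h with intermittent shaking. Inoculum removed; 10% EMEM with 2-fold drug dilutions added in triplicate, with no-drug virus controls. 48 h at 37 °C, 5% CO2, then Giemsa stain and plaque count. ID50 is the concentration giving 50% plaque reduction versus control.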

| SMILES | IC50 [µg/mL] |
| --- | --- |
| Nc1nc2c(ncn2COCCP(=O)(O)O)c(=O)[nH]1 | > 145 |
| CC(COCP(=O)(O)O)n1cnc2c(O)nc(N)nc21 (stereo not drawn) | 3 (≈ 9.89 µM) |
| Nc1nc(O)c2ncn(CCCOCP(=O)(O)O)c2n1 | 65.5 (≈ 216 µM) |
| Nc1nc(O)c2ncn(CCCCOCP(=O)(O)O)c2n1 | > 145 |

Test system: Human alphaherpesvirus 2
Experiment: Evaluated for the antiviral activity against Herpes simplex virus type 2 (HSV-2) strain G by the plaque reduction assay
Type: functional
Conditions: read-out: ID50 (the source's name)
In short: as §4

| SMILES | IC50 [µg/mL] |
| --- | --- |
| Nc1nc(O)c2ncn(CCCC(F)(F)P(=O)(O)O)c2n1 | > 100 |
| Nc1ncnc2c1ncn2CCCOCP(=O)(O)O | > 100 |
| Nc1nc2c(ncn2COCCO)c(=O)[nH]1 [ACYCLOVIR] | 2.4 (≈ 10.7 µM) |
| Nc1nc(O)c2ncn(CCSCP(=O)(O)O)c2n1 | > 100 |
| Nc1ncnc2c1ncn2CCOCP(=O)(O)O [ADEFOVIR] | 9.4 (≈ 34.4 µM) |
| Nc1nc2c(ncn2CCOCP(=O)(O)O)c(=O)[nH]1 [GS-438] | 0.69 (≈ 2.39 µM) |
| Nc1nc(O)c2ncn(CCCOCP(=O)(O)O)c2n1 | > 100 |
| Nc1nc(O)c2ncn(CCCCOCP(=O)(O)O)c2n1 | > 100 |

Test system: not listed separately
Experiment: Evaluated for the rate of phosphorylation with bovine brain guanylate kinase.
Type: ADME, Bos taurus
Conditions: cattle

| SMILES | Relative Vmax |
| --- | --- |
| Nc1nc2c(ncn2[C@H]2C[C@H](O)[C@@H](COP(=O)(O)O)O2)c(=O)[nH]1 | 14 |
| Nc1nc2c(ncn2[C@@H]2O[C@H](COP(=O)(O)O)[C@H](O)[C@@H]2O)c(=O)[nH]1 [E626] | 100 |
| Nc1nc2c(ncn2CCOCP(=O)(O)O)c(=O)[nH]1 [GS-438] | 0.11 |
| Nc1nc(O)c2ncn(CCCOCP(=O)(O)O)c2n1 | 0.0024 |

Test system: Human betaherpesvirus 5
Experiment: Evaluated for the antiviral activity against Human cytomegalovirus (HCMV) with strain AD-169 by the plaque reduction assay
Type: functional
Conditions: read-out: ID50 (the source's name)
In short: as §1

| SMILES | IC50 [µg/mL] |
| --- | --- |
| CC(COCP(=O)(O)O)n1cnc2c(O)nc(N)nc21 (stereo not drawn) | 0.4 (≈ 1.32 µM) |

Test system: CCRF-CEM
Experiment: Evaluated for the anticellular activity against CEM cells by dye-exclusion method
Type: functional
Conditions: Homo sapiens, read-out: ID50 (the source's name)
In short: (§5)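 CEM cells, uninfected; cell count by dye exclusion; ID50 in µg/mL.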

| SMILES | IC50 [µg/mL] |
| --- | --- |
| CC(COCP(=O)(O)O)n1cnc2c(O)nc(N)nc21 (stereo not drawn) | > 100 |
| Cc1cn([C@H]2C[C@H](N=[N+]=[N-])[C@@H](CO)O2)c(=O)[nH]c1=O [ZIDOVUDINE] | > 50 |
| Nc1ncnc2c1ncn2CCOCP(=O)(O)O [ADEFOVIR] | > 100 |

Test system: Human alphaherpesvirus 1
Experiment: as §3
Type: functional
Conditions: read-out: ID50 (the source's name)
In short: as §4

| SMILES | IC50 [µg/mL] |
| --- | --- |
| Nc1nc2c(ncn2CCOCP(=O)(O)O)c(=O)[nH]1 [GS-438] | 0.1 (≈ 0.346 µM) |

Test system: not listed separately
Experiment: Evaluated for the second dissociation constant
Type: ADME
Conditions: read-out: pKa2

| SMILES | pKa |
| --- | --- |
| Cc1cn([C@H]2C[C@H](O)[C@@H](COP(=O)(O)O)O2)c(=O)[nH]c1=O [THYMIDINE MONOPHOSPHATE] | 6.5 |

Test system: Vero
Experiment: Evaluated for the antiviral activity against Vero cells by proliferation assays (in uninfected cells)
Type: functional
Conditions: Chlorocebus sabaeus, read-out: ID50 (the source's name)
In short: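 Cell proliferation assay in uninfected Vero cells; ID50 in µg/mL.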

| SMILES | IC50 [µg/mL] |
| --- | --- |
| Nc1nc(O)c2ncn(CCCC(F)(F)P(=O)(O)O)c2n1 | 100 (≈ 309 µM) |
| Nc1nc2c(ncn2COCCP(=O)(O)O)c(=O)[nH]1 | 100 (≈ 346 µM) |
| CC(COCP(=O)(O)O)n1cnc2c(O)nc(N)nc21 (stereo not drawn) | 60 (≈ 198 µM) |
| Nc1ncnc2c1ncn2CCCOCP(=O)(O)O | 100 (≈ 348 µM) |
| Nc1nc2c(ncn2COCCO)c(=O)[nH]1 [ACYCLOVIR] | 100 (≈ 444 µM) |
| Nc1nc(O)c2ncn(CCSCP(=O)(O)O)c2n1 | 100 (≈ 328 µM) |
| Nc1nc(O)c2ncn(CCCCP(=O)(O)O)c2n1 | 100 (≈ 348 µM) |
| Nc1ncnc2c1ncn2CCOCP(=O)(O)O [ADEFOVIR] | > 100 |
| Nc1nc2c(ncn2CCOCP(=O)(O)O)c(=O)[nH]1 [GS-438] | 5 (≈ 17.3 µM) |
| Nc1nc(O)c2ncn(CCCOCP(=O)(O)O)c2n1 | 76 (≈ 251 µM) |
| Nc1nc(O)c2ncn(CCCCOCP(=O)(O)O)c2n1 | 100 (≈ 315 µM) |

Test system: Human alphaherpesvirus 2
Experiment: Evaluated for the antiviral activity against Herpes simplex virus type 2 (HSV-2) with strain G by the plaque reduction assay
Type: functional
Conditions: read-out: ID50 (the source's name)
In short: as §4

| SMILES | IC50 [µg/mL] |
| --- | --- |
| Nc1nc2c(ncn2COCCP(=O)(O)O)c(=O)[nH]1 | > 100 |
| CC(COCP(=O)(O)O)n1cnc2c(O)nc(N)nc21 (stereo not drawn) | 3.29 (≈ 10.9 µM) |
| Nc1nc(O)c2ncn(CCCCP(=O)(O)O)c2n1 | > 100 |

Organism: Bos taurus
Experiment: Evaluated for the rate of phosphorylation with bovine brain guanylate kinase
Type: ADME
Conditions: cattle, in vivo

| SMILES | Relative Vmax |
| --- | --- |
| CC(COCP(=O)(O)O)n1cnc2c(O)nc(N)nc21 (stereo not drawn) | 0.073 |

Test system: Human immunodeficiency virus 1
Experiment: Evaluated for the antiretroviral activity against Human immunodeficiency virus type 1
Type: functional
Conditions: read-out: ID50 (the source's name)
In short: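 CEM-F cells infected with about 30 TCID50 of HIV (LAV strain) for 45 min at 37 °C. Compound added at various concentrations, then 8-day incubation. p24 gag protein in culture supernatant measured by enzyme-capture ELISA. ID50 (µg/mL) is the dose inhibiting 50% of virus expression.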

| SMILES | IC50 [µg/mL] |
| --- | --- |
| CC(COCP(=O)(O)O)n1cnc2c(O)nc(N)nc21 (stereo not drawn) | 8.4 (≈ 27.7 µM) |
| Cc1cn([C@H]2C[C@H](N=[N+]=[N-])[C@@H](CO)O2)c(=O)[nH]c1=O [ZIDOVUDINE] | 0.05 (≈ 0.187 µM) |
| Nc1ncnc2c1ncn2CCOCP(=O)(O)O [ADEFOVIR] | 3 (≈ 11 µM) |
| Nc1nc2c(ncn2CCOCP(=O)(O)O)c(=O)[nH]1 [GS-438] | > 10 |
| Nc1nc(O)c2ncn(CCCOCP(=O)(O)O)c2n1 | 7.8 (≈ 25.7 µM) |

Test system: CCRF-CEM
Experiment: Evaluated for the anticellular activity against CEM cells
Type: functional
Conditions: Homo sapiens, read-out: ID50 (the source's name)
In short: as §5

| SMILES | IC50 [µg/mL] |
| --- | --- |
| Nc1nc2c(ncn2CCOCP(=O)(O)O)c(=O)[nH]1 [GS-438] | 10 (≈ 34.6 µM) |
| Nc1nc(O)c2ncn(CCCOCP(=O)(O)O)c2n1 | > 100 |

Test system: Human alphaherpesvirus 1
Experiment: Evaluated for the antiviral activity against Herpes simplex virus type 1 (HSV-1) strain BWS by the plaque reduction assay
Type: functional
Conditions: read-out: ID50 (the source's name)
In short: as §4

| SMILES | IC50 [µg/mL] |
| --- | --- |
| Nc1nc(O)c2ncn(CCCC(F)(F)P(=O)(O)O)c2n1 | > 100 |
| Nc1nc2c(ncn2COCCP(=O)(O)O)c(=O)[nH]1 | > 100 |
| CC(COCP(=O)(O)O)n1cnc2c(O)nc(N)nc21 (stereo not drawn) | 2.92 (≈ 9.63 µM) |
| Nc1ncnc2c1ncn2CCCOCP(=O)(O)O | > 100 |
| Nc1nc2c(ncn2COCCO)c(=O)[nH]1 [ACYCLOVIR] | 0.5 (≈ 2.22 µM) |
| Nc1nc(O)c2ncn(CCSCP(=O)(O)O)c2n1 | > 100 |
| Nc1nc(O)c2ncn(CCCCP(=O)(O)O)c2n1 | > 100 |
| Nc1ncnc2c1ncn2CCOCP(=O)(O)O [ADEFOVIR] | 21 (≈ 76.9 µM) |
| Nc1nc2c(ncn2CCOCP(=O)(O)O)c(=O)[nH]1 [GS-438] | 0.08 (≈ 0.277 µM) |
| Nc1nc(O)c2ncn(CCCOCP(=O)(O)O)c2n1 | 65.5 (≈ 216 µM) |
| Nc1nc(O)c2ncn(CCCCOCP(=O)(O)O)c2n1 | > 100 |
